Paper PMC12166256 (Clinical Pharmacology and Therapeutics, 2025)

Assay: MAD study: safety and tolerability
Assay type: in vivo, human
Conditions: for Abdominal pain TEAE, events / Abdominal pain TEAE, participants / Alanine aminotransferase increased TEAE, events / Alanine aminotransferase increased TEAE, participants / Any event TEAE, events / Any event TEAE, participants / Constipation TEAE, events / Constipation TEAE, participants / Diarrhea TEAE, events / Diarrhea TEAE, participants / Dry skin TEAE, events / Dry skin TEAE, participants / Dysgeusia TEAE, events / Dysgeusia TEAE, participants / Gastrointestinal disorders TEAE, events / Gastrointestinal disorders TEAE, participants / General disorders and administration site conditions TEAE, events / General disorders and administration site conditions TEAE, participants / Headache TEAE, events / Headache TEAE, participants / Injury, poisoning, and procedural complications TEAE, events / Injury, poisoning, and procedural complications TEAE, participants / Investigations TEAE, events / Investigations TEAE, participants / Medical device site reaction TEAE, events / Medical device site reaction TEAE, participants / Musculoskeletal and connective tissue disorders TEAE, events / Musculoskeletal and connective tissue disorders TEAE, participants / Nasal dryness TEAE, events / Nasal dryness TEAE, participants / Neck pain TEAE, events / Neck pain TEAE, participants / Nervous system disorders TEAE, events / Nervous system disorders TEAE, participants / Oropharyngeal pain TEAE, events / Oropharyngeal pain TEAE, participants / Reproductive system and breast disorders TEAE, events / Reproductive system and breast disorders TEAE, participants / Respiratory, thoracic, and mediastinal disorders TEAE, events / Respiratory, thoracic, and mediastinal disorders TEAE, participants / Skin and subcutaneous tissue disorders TEAE, events / Skin and subcutaneous tissue disorders TEAE, participants / Sneezing TEAE, events / Sneezing TEAE, participants / Testicular mass TEAE, events / Testicular mass TEAE, participants / Wound TEAE, events / Wound TEAE, participants: N = 8
Procedure, shortened: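 Healthy males aged 18–55 with BMI 18–30 kg/m² were followed through dosing and a 6–8-day follow-up. Checks: physical examination, clinical laboratory tests, vital signs and 12-lead ECG, with adverse events coded in MedDRA. Events of special interest: ALT ≥2×ULN, QTcF ≥500 ms, Grade ≥2 photosensitivity, symptomatic overdose. Treatment-emergent events were summarised descriptively by organ class, preferred term and dose level for all exposed participants.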

CN1C(=O)c2cccc(OC(F)F)c2[C@H]2C[C@@H]1c1nc3ccc(-c4cnc(C5(N)CCC5)nc4)cc3n12 [Balinatunfib]
Grade ≥ 3 TEAE, treatment-emergent SAEs, TEAEs leading to discontinuation (MAD): No participants
Abdominal pain TEAE, events (MAD 100 mg BID): 0
Abdominal pain TEAE, participants (MAD 100 mg BID): 0 n (%)
Alanine aminotransferase increased TEAE, events (MAD 100 mg BID): 0
Alanine aminotransferase increased TEAE, participants (MAD 100 mg BID): 0 n (%)
Any event TEAE, events (MAD 100 mg BID): 3
Any event TEAE, participants (MAD 100 mg BID): 2 (25.0) n (%)
Constipation TEAE, events (MAD 100 mg BID): 0
Constipation TEAE, participants (MAD 100 mg BID): 0 n (%)
Diarrhea TEAE, events (MAD 100 mg BID): 0
Diarrhea TEAE, participants (MAD 100 mg BID): 0 n (%)
Dry skin TEAE, events (MAD 100 mg BID): 0
Dry skin TEAE, participants (MAD 100 mg BID): 0 n (%)
Dysgeusia TEAE, events (MAD 100 mg BID): 0
Dysgeusia TEAE, participants (MAD 100 mg BID): 0 n (%)
Gastrointestinal disorders TEAE, events (MAD 100 mg BID): 0
Gastrointestinal disorders TEAE, participants (MAD 100 mg BID): 0 n (%)
General disorders and administration site conditions TEAE, events (MAD 100 mg BID): 0
General disorders and administration site conditions TEAE, participants (MAD 100 mg BID): 0 n (%)
Headache TEAE, events (MAD 100 mg BID): 0
Headache TEAE, participants (MAD 100 mg BID): 0 n (%)
Injury, poisoning, and procedural complications TEAE, events (MAD 100 mg BID): 0
Injury, poisoning, and procedural complications TEAE, participants (MAD 100 mg BID): 0 n (%)
Investigations TEAE, events (MAD 100 mg BID): 0
Investigations TEAE, participants (MAD 100 mg BID): 0 n (%)
Medical device site reaction TEAE, events (MAD 100 mg BID): 0
Medical device site reaction TEAE, participants (MAD 100 mg BID): 0 n (%)
Musculoskeletal and connective tissue disorders TEAE, events (MAD 100 mg BID): 0
Musculoskeletal and connective tissue disorders TEAE, participants (MAD 100 mg BID): 0 n (%)
Nasal dryness TEAE, events (MAD 100 mg BID): 0
Nasal dryness TEAE, participants (MAD 100 mg BID): 0 n (%)
Neck pain TEAE, events (MAD 100 mg BID): 0
Neck pain TEAE, participants (MAD 100 mg BID): 0 n (%)
Nervous system disorders TEAE, events (MAD 100 mg BID): 0
Nervous system disorders TEAE, participants (MAD 100 mg BID): 0 n (%)
Oropharyngeal pain TEAE, events (MAD 100 mg BID): 1
Oropharyngeal pain TEAE, participants (MAD 100 mg BID): 1 (12.5) n (%)
Reproductive system and breast disorders TEAE, events (MAD 100 mg BID): 1
Reproductive system and breast disorders TEAE, participants (MAD 100 mg BID): 1 (12.5) n (%)
Respiratory, thoracic, and mediastinal disorders TEAE, events (MAD 100 mg BID): 2
Respiratory, thoracic, and mediastinal disorders TEAE, participants (MAD 100 mg BID): 2 (25.0) n (%)
Skin and subcutaneous tissue disorders TEAE, events (MAD 100 mg BID): 0
Skin and subcutaneous tissue disorders TEAE, participants (MAD 100 mg BID): 0 n (%)
Sneezing TEAE, events (MAD 100 mg BID): 1
Sneezing TEAE, participants (MAD 100 mg BID): 1 (12.5) n (%)
Testicular mass TEAE, events (MAD 100 mg BID): 1
Testicular mass TEAE, participants (MAD 100 mg BID): 1 (12.5) n (%)
Wound TEAE, events (MAD 100 mg BID): 0
Wound TEAE, participants (MAD 100 mg BID): 0 n (%)
Abdominal pain TEAE, events (MAD 100 mg QD): 1
Abdominal pain TEAE, participants (MAD 100 mg QD): 1 (12.5) n (%)
Alanine aminotransferase increased TEAE, events (MAD 100 mg QD): 3
Alanine aminotransferase increased TEAE, participants (MAD 100 mg QD): 3 (37.5) n (%)
Any event TEAE, events (MAD 100 mg QD): 9
Any event TEAE, participants (MAD 100 mg QD): 4 (50.0) n (%)
Constipation TEAE, events (MAD 100 mg QD): 0
Constipation TEAE, participants (MAD 100 mg QD): 0 n (%)
Diarrhea TEAE, events (MAD 100 mg QD): 2
Diarrhea TEAE, participants (MAD 100 mg QD): 2 (25.0) n (%)
Dry skin TEAE, events (MAD 100 mg QD): 0
Dry skin TEAE, participants (MAD 100 mg QD): 0 n (%)
Dysgeusia TEAE, events (MAD 100 mg QD): 0
Dysgeusia TEAE, participants (MAD 100 mg QD): 0 n (%)
Gastrointestinal disorders TEAE, events (MAD 100 mg QD): 3
Gastrointestinal disorders TEAE, participants (MAD 100 mg QD): 2 (25.0) n (%)
General disorders and administration site conditions TEAE, events (MAD 100 mg QD): 0
General disorders and administration site conditions TEAE, participants (MAD 100 mg QD): 0 n (%)
Headache TEAE, events (MAD 100 mg QD): 1
Headache TEAE, participants (MAD 100 mg QD): 1 (12.5) n (%)
Injury, poisoning, and procedural complications TEAE, events (MAD 100 mg QD): 1
Injury, poisoning, and procedural complications TEAE, participants (MAD 100 mg QD): 1 (12.5) n (%)
Investigations TEAE, events (MAD 100 mg QD): 3
Investigations TEAE, participants (MAD 100 mg QD): 3 (37.5) n (%)
Medical device site reaction TEAE, events (MAD 100 mg QD): 0
Medical device site reaction TEAE, participants (MAD 100 mg QD): 0 n (%)
Musculoskeletal and connective tissue disorders TEAE, events (MAD 100 mg QD): 1
Musculoskeletal and connective tissue disorders TEAE, participants (MAD 100 mg QD): 1 (12.5) n (%)
Nasal dryness TEAE, events (MAD 100 mg QD): 0
Nasal dryness TEAE, participants (MAD 100 mg QD): 0 n (%)
Neck pain TEAE, events (MAD 100 mg QD): 1
Neck pain TEAE, participants (MAD 100 mg QD): 1 (12.5) n (%)
Nervous system disorders TEAE, events (MAD 100 mg QD): 1
Nervous system disorders TEAE, participants (MAD 100 mg QD): 1 (12.5) n (%)
Oropharyngeal pain TEAE, events (MAD 100 mg QD): 0
Oropharyngeal pain TEAE, participants (MAD 100 mg QD): 0 n (%)
Reproductive system and breast disorders TEAE, events (MAD 100 mg QD): 0
Reproductive system and breast disorders TEAE, participants (MAD 100 mg QD): 0 n (%)
Respiratory, thoracic, and mediastinal disorders TEAE, events (MAD 100 mg QD): 0
Respiratory, thoracic, and mediastinal disorders TEAE, participants (MAD 100 mg QD): 0 n (%)
Skin and subcutaneous tissue disorders TEAE, events (MAD 100 mg QD): 0
Skin and subcutaneous tissue disorders TEAE, participants (MAD 100 mg QD): 0 n (%)
Sneezing TEAE, events (MAD 100 mg QD): 0
Sneezing TEAE, participants (MAD 100 mg QD): 0 n (%)
Testicular mass TEAE, events (MAD 100 mg QD): 0
Testicular mass TEAE, participants (MAD 100 mg QD): 0 n (%)
Wound TEAE, events (MAD 100 mg QD): 1
Wound TEAE, participants (MAD 100 mg QD): 1 (12.5) n (%)
Abdominal pain TEAE, events (MAD 200 mg BID): 0
Abdominal pain TEAE, participants (MAD 200 mg BID): 0 n (%)
